The record followed here is ChEMBL document CHEMBL1136376, “Identification of 2-aminobenzimidazole dimers as antibacterial agents” (2003).

As a reminder, the MIC is the least concentration at which growth counts as inhibited.

In brackets after ≈: the same amount, converted by molar mass. Some results are limits rather than exact numbers.

Type in all cases: functional
For one assay, the system named is Escherichia coli. The assay can be described thus: Antibacterial activity against Escherichia coli. Put shortly:
(§1)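 Broth microdilution MIC run in duplicate. Overnight culture grown in appropriate medium was added to compound in 0.5% DMSO in water, giving about 10²–10³ CFU/well. Growth relative to a compound-free well was read as A595 after 20–24 h at 37 °C. MIC was reported as a range: complete inhibition at the upper concentration, viable cells at the lower. Strains: E. faecalis ATCC 29212, E. coli ATCC 25922, S. aureus ATCC 13709.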

The test system of a further assay is Enterococcus faecalis. Kind of assay: Antibacterial activity against Enterococcus faecalis. Put shortly:
as §1

The next assay deals with Streptococcus pyogenes. The assay can be described thus: Antibacterial activity against Streptococcus pyogenes.
A further assay has as its system Staphylococcus aureus. The assay can be described thus: Antibacterial activity against Staphylococcus aureus. Put shortly:
as §1

With `CN(CCNc1nc2cc(Cl)c(Cl)cc2[nH]1)CCNc1nc2cc(Cl)c(Cl)cc2[nH]1`, the MIC stood at 25 µM (≈ 12.2 µg/mL) with Escherichia coli, 1.5 µM (≈ 0.731 µg/mL) in the assay on Enterococcus faecalis, 6 µM (≈ 2.92 µg/mL) in the assay with Streptococcus pyogenes and 12 µM (≈ 5.85 µg/mL) in the assay on Staphylococcus aureus.
For the compound `Nc1nc2cc(Cl)c(Cl)cc2n1CCCOCCCn1c(N)nc2cc(Cl)c(Cl)cc21`, the MIC in the assay on Escherichia coli and against Staphylococcus aureus was more than 100 µM each time.
`CN(CCCn1cnc2cc(Cl)c(Cl)cc21)CCCn1cnc2cc(Cl)c(Cl)cc21`: the MIC in the assay on Escherichia coli amounted to 100 µM (≈ 48.5 µg/mL); with Staphylococcus aureus, 50 µM (≈ 24.3 µg/mL).
`CN(CCCn1c(N)nc2cc(Br)ccc21)CCCn1c(N)nc2cc(Br)ccc21`: the MIC with Escherichia coli and against Staphylococcus aureus was more than 100 µM in each case.
Regarding `CN(CCCn1c(N)nc2cc(Cl)ccc21)CCCn1c(N)nc2cc(Cl)ccc21`, the MIC against Escherichia coli, against Enterococcus faecalis, in the assay with Streptococcus pyogenes and against Staphylococcus aureus was 50 µM (≈ 22.3 µg/mL) each time.
Turning to `CN(CCCn1c(N)nc2ccccc21)CCCn1c(N)nc2ccccc21`, the MIC with Escherichia coli and in the assay on Staphylococcus aureus was 100 µM (≈ 37.7 µg/mL) each time.
Consider `CN(CCn1c(N)nc2cc(Cl)c(Cl)cc21)CCn1c(N)nc2cc(Cl)c(Cl)cc21`, for which the results for the MIC against Escherichia coli and in the assay with Staphylococcus aureus were 6 µM (≈ 2.92 µg/mL) and 12 µM (≈ 5.85 µg/mL), respectively.
With `CN(CCCNc1nc2cc(Cl)c(Cl)cc2[nH]1)CCCNc1nc2cc(Cl)c(Cl)cc2[nH]1`, the MIC against Escherichia coli is 12 µM (≈ 6.18 µg/mL); in the assay with Enterococcus faecalis, 6 µM (≈ 3.09 µg/mL); against Streptococcus pyogenes, 6 µM (≈ 3.09 µg/mL); in the assay on Staphylococcus aureus it was 6 µM (≈ 3.09 µg/mL).
As to `CN(CCCn1c(N)nc2cc(C#N)ccc21)CCCn1c(N)nc2cc(C#N)ccc21`, the MIC in the assay with Escherichia coli and in the assay with Staphylococcus aureus was more than 100 µM each time.
With `CN(CCCn1c(N)nc2cc(C(F)(F)F)ccc21)CCCn1c(N)nc2cc(C(F)(F)F)ccc21`, the MIC in the assay on Escherichia coli is 25 µM (≈ 12.8 µg/mL); against Enterococcus faecalis, 25 µM (≈ 12.8 µg/mL); in the assay on Streptococcus pyogenes, 25 µM (≈ 12.8 µg/mL); against Staphylococcus aureus, 50 µM (≈ 25.7 µg/mL).
As for `Nc1nc2cc(Cl)c(Cl)cc2n1CCCCCCCn1c(N)nc2cc(Cl)c(Cl)cc21`, the MIC against Escherichia coli and in the assay on Staphylococcus aureus was more than 100 µM throughout.
Take `COC(=O)c1ccc2c(c1)nc(N)n2CCCN(C)CCCn1c(N)nc2cc(C(=O)OC)ccc21`: the MIC in the assay on Escherichia coli and against Staphylococcus aureus was more than 100 µM each time.
As to `CN(CCCn1c(N)nc2cc(Cl)c(Cl)cc21)CCCn1c(N)nc2cc(Cl)c(Cl)cc21`, the MIC with Escherichia coli was found to be 6 µM (≈ 3.09 µg/mL); with Enterococcus faecalis, 6 µM (≈ 3.09 µg/mL); against Streptococcus pyogenes, 6 µM (≈ 3.09 µg/mL); with Staphylococcus aureus, 12 µM (≈ 6.18 µg/mL).
Turning to `COc1ccc2nc(N)n(CCCN(C)CCCn3c(N)nc4ccc(OC)cc43)c2c1`, the MIC in the assay on Escherichia coli and against Staphylococcus aureus was more than 100 µM in each case.
For the compound `Cc1ccc2nc(N)n(CCCN(C)CCCn3c(N)nc4ccc(C)cc43)c2c1`, the MIC against Escherichia coli and against Staphylococcus aureus was more than 100 µM in each case.
